The source made the active and inactive calls. No cut-off for these calls is given here.
Columns and labels:
[1] = Effect on IL-1 beta release in Sprague-Dawley rat microglial cells at 20 uM by ELISA; type: toxicity, cell-based; settings: microglia
How it was run: (§1)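 Primary cortical rat microglia in DMSO (≤0.1%) or vehicle for 1 h, then 100 ng/mL LPS for 24 h. TNF-α and IL-1β in culture medium by ELISA against standard curves (pg/mL), expressed as % of LPS-stimulated cultures. Mean ± SEM of 3 independent experiments; one-way ANOVA, Holm-Sidak test.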

Microglia [2] = experiment: Antiinflammatory activity against Sprague-Dawley rat microglial cells assessed as inhibition of LPS-induced TNF-alpha production at 1 to 20 uM pretreated with compound for 1 hr followed by LPS stimulation for 24 hrs by ELISA; type: functional, cell-based; settings: dose 1-20 µM, time 25.0 hrs; how it was run: as §1
[3] = Effect on TNF-alpha release in Sprague-Dawley rat microglial cells at 20 uM by ELISA; type: toxicity, cell-based; settings: microglia; how it was run: as §1
Microglia [4] = experiment: Antiinflammatory activity against Sprague-Dawley rat microglial cells assessed as inhibition of LPS-induced IL-1 beta production at 1 to 20 uM pretreated with compound for 1 hr followed by LPS stimulation for 24 hrs by ELISA; type: functional, cell-based; settings: dose 1-20 µM, time 25.0 hrs; how it was run: as §1
Microglia [5] = experiment: Cytotoxicity against Sprague-Dawley rat microglial cells assessed as effect on cell viability at 1 to 20 uM incubated for 24 hrs by MTT assay; type: toxicity, cell-based; settings: dose 1-20 µM
How it was run: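 Primary rat microglia, 6×10^4 cells/well, switched to serum-free medium 1 h before 24 h exposure (1–20 μM, DMSO ≤0.1%). MTT 0.18 mg/mL for 4 h at 37 °C, formazan dissolved in DMSO, absorbance 570 nm (reference 630 nm). Vehicle-treated cells = 100% viability.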

[6] = target: Keap1/Nrf2 (Homo sapiens) (UniProt Q16236+Q14145); experiment: Activation of Keap1/Nrf2 in human SH-SY5Y cells assessed as Nrf2 nuclear translocation by measuring increase in nuclear to cytosolic Nrf2 ratio at 2.5 uM incubated for 3 hrs by western blot analysis; type: cell-based
How it was run: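 SH-SY5Y seeded 2×10^6 cells/dish, grown 24 h, then exposed 3 h at 37 °C, 5% CO2. Nuclear and cytosolic fractions immunoblotted for Nrf2, membranes stripped and reprobed for β-actin and lamin B1 as loading references. Mean ± SEM of three independent experiments; one-way ANOVA with Dunnett's test.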

SH-SY5Y [7] = experiment: Cytotoxicity against human SH-SY5Y cells assessed as effect on cell viability at 1.25 to 40 uM incubated for 24 hrs by MTT assay; type: toxicity, cell-based; settings: dose 1.25-40 µM
How it was run: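 SH-SY5Y, 2×10^4 cells/well, grown 24 h then exposed 24 h (1.25–40 μM) at 37 °C, 5% CO2. MTT 0.5 mg/mL in HBSS for 2 h, washed, formazan dissolved in isopropanol, read at 570 nm (reference 690 nm).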

SH-SY5Y [8] = experiment: Antioxidant activity in human SH-SY5Y cells assessed as reduction in intracellular ROS formation at 2.5 uM incubated for 24 hrs followed by incubation with t-BuOOH for 30 mins by H2DCF-DA staining based fluorescence analysis; type: functional; settings: time 24.5 hrs
How it was run: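 SH-SY5Y (2×10^4 cells/well) exposed to 2.5 μM for 24 h, loaded with H2DCF-DA 30 min at room temperature, probe removed, then challenged with 50 μM t-BuOOH 30 min at room temperature. Fluorescence ex 485/em 535 nm, expressed as % ROS increase. Three independent experiments; one-way ANOVA with Dunnett's test.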

Microglia [9] = experiment: Antiinflammatory activity against Sprague-Dawley rat microglial cells assessed as downregulation of TNF-alpha mRNA expression at 10 uM pretreated with compound for 1 hr followed by LPS stimulation for 6 hrs by real-time PCR analysis; type: functional, cell-based; settings: time 7.0 hrs
How it was run: (§2)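 Primary cortical microglia (postnatal day 1 rat pups, shaken off mixed glial cultures, ~97% Iba1-positive). Compound (DMSO ≤0.1%) for 1 h, then 100 ng/mL ultra-pure E. coli LPS for 6 h. QIAzol RNA extraction, SuperScript IV reverse transcription, real-time PCR. Mean ± SEM, n = 3 in triplicate; one-way ANOVA, Holm-Sidak test.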

[10] = target: Amyloid-beta precursor protein (Homo sapiens) (UniProt P05067); experiment: Anti-oligomeric activity against Abeta42 (unknown origin) assessed as depletion of the formation of toxic HMW Abeta42 oligomers at 5 uM measured at day 7 from sample solubilization by capillary electrophoresis assay; settings: time 7.0 day
How it was run: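 Aβ42 stock diluted to 221 μM in 20 mM sodium phosphate pH 7.4 containing compound (ethanol stocks 1.53 mM). Capillary electrophoresis: BGE 80 mM sodium phosphate pH 7.4, 30 mbar × 3 s hydrodynamic injection, +12 kV, 25 °C, 200 nm detection. Oligomers assigned by effective mobility; HMW oligomer peak quantified semiquantitatively as normalised area %.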

Microglia [11] = experiment: Antiinflammatory activity against Sprague-Dawley rat microglial cells assessed as downregulation of NLRP3 mRNA expression at 10 uM pretreated with compound for 1 hr followed by LPS stimulation for 6 hrs by real-time PCR analysis; type: functional, cell-based; settings: time 7.0 hrs; how it was run: as §2
SH-SY5Y [12] = experiment: Antioxidant activity in human SH-SY5Y cells assessed as increase in intracellular GSH level at 2.5 uM incubated for 24 hrs by […] fluorescence analysis; type: functional
How it was run: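 SH-SY5Y (2×10^4 cells/well) grown 24 h, then exposed to 2.5 μM for 24 h at 37 °C. Fluorescent probe added 30 min at 37 °C; read at ex 355/em 460 nm. GSH (μM) from a GSH standard curve. Mean ± SEM of three experiments; one-way ANOVA with Dunnett's test.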

Microglia [13] = experiment: Antiinflammatory activity against Sprague-Dawley rat microglial cells assessed as downregulation of IL-1 beta mRNA expression at 10 uM pretreated with compound for 1 hr followed by LPS stimulation for 6 hrs by real-time PCR analysis; type: functional, cell-based; settings: time 7.0 hrs; how it was run: as §2

Keap1/Nrf2 (Homo sapiens), sequence (Q14145 whole entry, looked up): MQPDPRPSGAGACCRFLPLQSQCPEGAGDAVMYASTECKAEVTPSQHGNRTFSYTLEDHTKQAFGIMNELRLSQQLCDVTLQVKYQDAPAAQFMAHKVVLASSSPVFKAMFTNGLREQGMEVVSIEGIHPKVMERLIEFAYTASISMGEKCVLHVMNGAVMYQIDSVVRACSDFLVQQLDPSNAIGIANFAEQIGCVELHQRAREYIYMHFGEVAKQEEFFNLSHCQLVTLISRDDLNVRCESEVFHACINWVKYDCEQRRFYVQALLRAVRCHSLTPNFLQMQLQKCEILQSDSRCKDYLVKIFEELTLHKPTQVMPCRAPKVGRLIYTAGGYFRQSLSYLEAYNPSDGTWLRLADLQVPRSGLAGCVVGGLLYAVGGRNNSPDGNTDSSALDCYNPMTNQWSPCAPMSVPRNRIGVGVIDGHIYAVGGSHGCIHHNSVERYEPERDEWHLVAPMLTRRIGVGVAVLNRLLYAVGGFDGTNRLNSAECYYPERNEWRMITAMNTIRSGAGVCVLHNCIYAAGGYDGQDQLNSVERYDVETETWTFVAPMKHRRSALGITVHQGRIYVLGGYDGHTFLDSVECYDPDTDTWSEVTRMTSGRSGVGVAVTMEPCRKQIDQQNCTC
Keap1/Nrf2 (Homo sapiens), sequence (Q16236 whole entry, looked up): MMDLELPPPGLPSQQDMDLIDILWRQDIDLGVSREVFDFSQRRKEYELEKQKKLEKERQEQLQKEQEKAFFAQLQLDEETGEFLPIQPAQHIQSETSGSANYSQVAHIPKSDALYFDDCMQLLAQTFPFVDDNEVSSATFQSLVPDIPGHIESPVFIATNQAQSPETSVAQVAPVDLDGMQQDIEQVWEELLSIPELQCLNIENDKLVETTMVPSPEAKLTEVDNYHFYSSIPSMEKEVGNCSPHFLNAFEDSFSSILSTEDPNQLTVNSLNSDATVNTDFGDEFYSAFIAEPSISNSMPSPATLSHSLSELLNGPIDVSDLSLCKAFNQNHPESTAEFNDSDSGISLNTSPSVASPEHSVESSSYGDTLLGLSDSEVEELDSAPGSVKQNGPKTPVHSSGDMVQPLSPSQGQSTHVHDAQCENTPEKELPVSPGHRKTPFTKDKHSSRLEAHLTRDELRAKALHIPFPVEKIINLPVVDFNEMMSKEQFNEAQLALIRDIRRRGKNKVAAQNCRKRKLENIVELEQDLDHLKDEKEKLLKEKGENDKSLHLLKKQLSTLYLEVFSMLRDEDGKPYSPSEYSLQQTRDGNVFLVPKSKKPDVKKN
Amyloid-beta precursor protein (Homo sapiens), sequence (P05067 whole entry): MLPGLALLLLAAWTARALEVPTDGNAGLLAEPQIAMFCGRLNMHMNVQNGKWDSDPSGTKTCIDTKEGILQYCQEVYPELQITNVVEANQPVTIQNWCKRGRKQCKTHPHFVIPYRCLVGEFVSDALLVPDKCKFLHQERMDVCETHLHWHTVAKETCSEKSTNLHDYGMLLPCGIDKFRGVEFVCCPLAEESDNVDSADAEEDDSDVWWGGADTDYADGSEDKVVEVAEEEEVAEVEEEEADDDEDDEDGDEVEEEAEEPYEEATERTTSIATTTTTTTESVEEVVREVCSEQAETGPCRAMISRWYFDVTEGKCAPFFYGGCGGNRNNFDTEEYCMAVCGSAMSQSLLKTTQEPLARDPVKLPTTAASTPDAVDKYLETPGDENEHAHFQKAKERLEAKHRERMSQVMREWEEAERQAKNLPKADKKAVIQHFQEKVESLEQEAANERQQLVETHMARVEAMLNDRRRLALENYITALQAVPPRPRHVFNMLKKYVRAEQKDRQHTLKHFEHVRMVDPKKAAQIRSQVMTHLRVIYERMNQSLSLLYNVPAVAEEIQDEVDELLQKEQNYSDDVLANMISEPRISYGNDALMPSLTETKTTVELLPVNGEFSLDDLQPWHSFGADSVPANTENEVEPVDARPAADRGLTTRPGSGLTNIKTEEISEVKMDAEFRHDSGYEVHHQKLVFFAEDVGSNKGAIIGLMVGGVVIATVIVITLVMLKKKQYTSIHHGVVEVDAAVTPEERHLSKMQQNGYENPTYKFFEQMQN

| Activity [6] | Compound | Activity [1] | Activity (Microglia [2]) | Activity [3] | Activity (Microglia [4]) | Activity (Microglia [5]) | Activity (SH-SY5Y [7]) | Activity (SH-SY5Y [8]) | Activity (Microglia [9]) | Activity [10] | Activity (Microglia [11]) | Activity (SH-SY5Y [12]) | Activity (Microglia [13]) | inhibition at 2.5 µM (SH-SY5Y [8]) [%] |
| --- | --- | --- | --- | --- | --- | --- | --- | --- | --- | --- | --- | --- | --- | --- |
|  | COc1ccc(/C=C/C(=O)/C(CC(=O)O)=C(O)/C=C/c2ccc(OC)cc2)cc1 (mixture of isomers) | Non-Toxic | inactive | Non-Toxic | inactive | Non-Toxic |  |  |  |  |  |  |  |  |
| inactive | COc1ccc(/C=C/C(=O)/C=C(O)/C=C/c2ccc(OC)cc2)cc1 | Non-Toxic | inactive | Non-Toxic | inactive | Non-Toxic | Non-Toxic | inactive | inactive | inactive | inactive | inactive | inactive |  |
| inactive | CCOC(=O)C/C(C(=O)/C=C/c1ccc(OC)cc1)=C(O)\C=C\c1ccc(OC)cc1 | Non-Toxic | Active | Non-Toxic | Active | Non-Toxic | Non-Toxic |  | Active | inactive | Active | Active | Active | 38 |
